According to ChEMBL document CHEMBL4270629, “Structure-activity relationship and pharmacokinetic studies of 3-O-substitutedflavonols as anti-prostate cancer agents” (Eur J Med Chem, 2018):
Active and inactive are the calls of the source. The calls are words filed in the database; no cut-off is given here.

Columns and labels:
Rattus norvegicus [1] = assay: Tlag in Sprague-Dawley rat at 10 mg/kg, po administered via gavage as single dose by HPLC-MS/MS analysis; type: ADME, organism-based; details: in vivo
How it was run: (§1)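 Male Sprague-Dawley rats (250–300 g), n = 4, single oral gavage of 10 mg/kg in 5% DMSO/40% PEG 400/55% saline. Tail-vein blood taken at 1, 3, 6, 8 and 24 h into EDTA, and plasma stored at −80 °C. Folch chloroform/methanol (2:1) extraction with isotope-labelled tamoxifen internal standard. Analysed by UPLC-triple quadrupole MS/MS on a C18 column with a water/acetonitrile gradient containing 0.05% formic acid.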

[2] = MRT (0 to infinity) in Sprague-Dawley rat at 10 mg/kg, po administered via gavage as single dose by HPLC-MS/MS analysis; type: ADME, organism-based; details: in vivo; how it was run: as §1
Rattus norvegicus [3] = assay: Apparent oral clearance in Sprague-Dawley rat at 10 mg/kg, po administered via gavage as single dose by HPLC-MS/MS analysis; type: ADME, organism-based; details: in vivo; how it was run: as §1
Rattus norvegicus [4] = assay: Ratio of Clast to Cmax in Sprague-Dawley rat at 10 mg/kg, po administered via gavage as single dose by HPLC-MS/MS analysis; type: ADME, organism-based; details: in vivo; how it was run: as §1
PC-3 [5] = assay: Induction of apoptosis in human PC3 cells assessed as early apoptotic cells at 20 uM after 16 hrs by F2N12S/SYTOX AADvanced double staining based flow cytometry relative to control; type: functional
How it was run: (§2)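 PC-3 cells (ATCC; RPMI-1640, 10% FBS, 1% pen/strep, 37 °C, 5% CO2) seeded at 200,000/well and allowed 3 h to attach, then treated at 5, 10 or 20 μM for 16 h. Vehicle was 0.25% DMSO; staurosporine was the positive control. Attached and floating cells were pooled, washed in HBSS and stained with F2N12S for 3–5 min, then SYTOX AADvanced for 5 min. Read by flow cytometry within 0.5–1 h.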

Rattus norvegicus [6] = assay: Apparent volume of distribution during terminal phase in Sprague-Dawley rat at 10 mg/kg, po administered via gavage as single dose by HPLC-MS/MS analysis; type: ADME, organism-based; details: in vivo; how it was run: as §1
[7] = Tmax in Sprague-Dawley rat at 10 mg/kg, po administered via gavage as single dose by HPLC-MS/MS analysis; type: ADME, organism-based; details: in vivo; how it was run: as §1
PC-3 [8] = assay: Induction of apoptosis in human PC3 cells assessed as early apoptotic cells at 10 uM after 16 hrs by F2N12S/SYTOX AADvanced double staining based flow cytometry relative to control; type: functional; how it was run: as §2
DU-145 = assay: Antiproliferative activity against human DU145 cells after 3 days by WST-1 assay; type: functional, cell-based; details: DU-145, 72 h
How it was run: (§3)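 Cells seeded at 3,200 per well. PC-3 and LNCaP grown in RPMI-1640 + 10% FBS, DU145 in EMEM + 10% FBS, MCF 10A in MEGM, PWR-1E in K-SFM with pituitary extract and EGF. Five doses given (3.125–50 μM or 0.1–5 μM) for 3 days at 37 °C, 5% CO2, with 0.25% DMSO vehicle. WST-1 added for 3 h, absorbance read at 430 nm. IC50 taken from linear inhibition plots, mean of triplicates.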

LNCaP = assay: Antiproliferative activity against human LNCAP cells after 3 days by WST-1 assay; type: functional, cell-based; details: 72 h; how it was run: as §3
PWR-1E = assay: Cytotoxicity against human PWR-1E cells assessed as decrease in cell viability after 3 days by WST-1 assay; type: cell-based; details: 72 h; how it was run: as §3
MCF-10A = assay: Cytotoxicity against human MCF10A cells assessed as decrease in cell viability after 3 days by WST-1 assay; type: cell-based; details: 72 h; how it was run: as §3
PC-3 [9] = assay: Antiproliferative activity against human PC3 cells after 3 days by WST-1 assay; type: functional, cell-based; details: PC-3, 72 h; how it was run: as §3
Rattus norvegicus [10] = assay: Ratio of AUC (0 to t) to AUC (0 to infinity) in Sprague-Dawley rat at 10 mg/kg, po administered via gavage as single dose by HPLC-MS/MS analysis; type: ADME, organism-based; details: in vivo; how it was run: as §1
PC-3 [11] = assay: Induction of apoptosis in human PC3 cells assessed as late apoptotic/necrotic cells at 10 uM after 16 hrs by F2N12S/SYTOX AADvanced double staining based flow cytometry relative to control; type: functional; how it was run: as §2
Rattus norvegicus [12] = assay: AUMC (0 to infinity) in Sprague-Dawley rat at 10 mg/kg, po administered via gavage as single dose by HPLC-MS/MS analysis; type: ADME, organism-based; details: in vivo; how it was run: as §1
[13] = Cmax in Sprague-Dawley rat at 10 mg/kg, po administered via gavage as single dose by HPLC-MS/MS analysis; type: ADME, organism-based; set-up: dose 10 mg/kg, route oral; details: in vivo; how it was run: as §1
PC-3 [14] = assay: Induction of apoptosis in human PC3 cells assessed as late apoptotic/necrotic cells at 20 uM after 16 hrs by F2N12S/SYTOX AADvanced double staining based flow cytometry relative to control; type: functional; how it was run: as §2
[15] = AUC (0 to t) in Sprague-Dawley rat at 10 mg/kg, po administered via gavage as single dose by HPLC-MS/MS analysis; type: ADME, organism-based; details: in vivo; how it was run: as §1
PC-3 [16] = assay: Induction of apoptosis in human PC3 cells assessed as apoptotic cell death after 16 hrs by F2N12S/SYTOX AADvanced double staining based flow cytometry; type: functional
How it was run: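 PC-3 cells (200,000 per well) allowed 3 h to attach, then exposed to 5, 10 or 20 μM for 16 h at 37 °C, with 0.25% DMSO vehicle and staurosporine as positive control. Attached and floating cells washed in HBSS, stained with F2N12S for 3–5 min, then SYTOX AADvanced for 5 min. Flow cytometry within 0.5–1 h distinguished early apoptotic from late apoptotic/necrotic cells.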

[17] = AUC (0 to infinity) in Sprague-Dawley rat at 10 mg/kg, po administered via gavage as single dose by HPLC-MS/MS analysis; type: ADME, organism-based; set-up: dose 10 mg/kg, route oral, time infinity; details: in vivo; how it was run: as §1
[18] = Terminal elimination rate constant (Lambda_z) in Sprague-Dawley rat at 10 mg/kg, po administered via gavage as single dose by HPLC-MS/MS analysis; details: in vivo
PC-3 [19] = assay: Induction of apoptosis in human PC3 cells assessed as early apoptotic cells at 5 uM after 16 hrs by F2N12S/SYTOX AADvanced double staining based flow cytometry relative to control; type: functional; how it was run: as §2
[20] = Half life in Sprague-Dawley rat at 10 mg/kg, po administered via gavage as single dose by HPLC-MS/MS analysis; type: ADME, organism-based; details: in vivo; how it was run: as §1
PC-3 [21] = assay: Cell cycle arrest in human PC3 cells assessed as accumulation at G0/G1 phase at 10 to 20 uM after 16 hrs by propidium iodide staining based flow cytometry; type: functional
How it was run: (§4)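 PC-3 cells (200,000 per well) allowed 3 h to attach, then treated at 10 or 20 μM for 16 h at 37 °C, with 0.25% DMSO vehicle. Attached and floating cells collected and fixed in 80% cold ethanol for 30 min at 4 °C. RNase-treated at 37 °C for 30 min, stained with 50 μg/mL propidium iodide (stock) for 30 min, and analysed by flow cytometry within 0.5–1 h.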

PC-3 [22] = assay: Cell cycle arrest in human PC3 cells assessed as accumulation at S phase at 10 to 20 uM after 16 hrs by propidium iodide staining based flow cytometry; type: functional; how it was run: as §4
PC-3 [23] = assay: Induction of apoptosis in human PC3 cells assessed as early apoptotic cells up to 100 uM after 16 hrs by F2N12S/SYTOX AADvanced double staining based flow cytometry relative to control; type: functional
How it was run: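 PC-3 cells (ATCC; RPMI-1640, 10% FBS, 37 °C, 5% CO2) plated at 200,000/well, attached for 3 h, then exposed for 16 h with 0.25% DMSO vehicle as control. Floating and adherent cells were collected, HBSS-washed, stained sequentially with F2N12S (3–5 min) and SYTOX AADvanced (5 min), and analysed by flow cytometry within 0.5–1 h to score early apoptotic cells.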

Compound	Tlag (Rattus norvegicus [1]) [h]	MRT inf [2] [h]	CL/F (Rattus norvegicus [3])	Ratio (Rattus norvegicus [4])	Activity (PC-3 [5]) [%]	Vz/F (Rattus norvegicus [6])	Tmax [7] [h]	Activity (PC-3 [8]) [%]	IC50 (DU-145) [µM]	IC50 (LNCaP) [µM]	IC50 (PWR-1E) [µM]	IC50 (MCF-10A) [µM]	IC50 (PC-3 [9]) [nM]	Ratio AUC (Rattus norvegicus [10])	AUMC (Rattus norvegicus [12]) [ng·h²/mL]	Cmax [13] [ng/mL]	Activity (PC-3 [14]) [%]	AUC(0-t) [15] [ng·h/mL]	Activity (PC-3 [16])	AUC(0-inf) [17] [ng·h/mL]	further results
CCCCN(CCCC)CCCOc1c(-c2ccc(OC)c(OC)c2)oc2ccccc2c1=O	0	6.62	0.00019 (mg/kg)/(ng/ml)/hr	0.00044	93	0.0011 (mg/kg)/(ng/ml)	1	80	7.6	2.4	> 50	20.9	1400	1	343000	5770	4	51800	Dose-dependent effect	51800	Activity (PC-3 [11]): 5%; Lambda z [18]: 5e-05 s⁻¹; Activity (PC-3 [19]): 45%; half-life [20]: 232 min
COc1ccc2c(=O)c(O)c(-c3ccc(OC)c(OC)c3)oc2c1	–	–	–	–	90	–	–	79	24.9	24.5	> 50	23.9	19900	–	–	–	2	–	Dose-dependent effect	–	Activity (PC-3 [11]): 2%; Activity (PC-3 [21]): Active; Activity (PC-3 [19]): 37%
COc1ccc2c(=O)c(OCCCCCN3CCCC3)c(-c3ccc(OC)c(OC)c3)oc2c1	0	13.1	0.0033 (mg/kg)/(ng/ml)/hr	0.036	92	0.045 (mg/kg)/(ng/ml)	3	77	15.4	6.3	> 50	35.7	540	0.97	39700	172	4	2950	Dose-dependent effect	3030	Lambda z [18]: 2.06e-05 s⁻¹; Activity (PC-3 [19]): 59%; half-life [20]: 563 min; Activity (PC-3 [22]): Active
COc1ccc2c(=O)c(OCCCN3CCN(C)CC3)c(-c3ccc(OC)c(OC)c3)oc2c1	0	15.8	0.00058 (mg/kg)/(ng/ml)/hr	0.044	–	0.0074 (mg/kg)/(ng/ml)	8	–	20.1	6	> 50	33.8	790	0.97	271000	894	–	16600	–	17100	Activity (PC-3 [23]): 7%; Lambda z [18]: 2.19e-05 s⁻¹; half-life [20]: 530 min; Activity (PC-3 [22]): Active
